From ChEMBL document CHEMBL3588831, “Synthesis and in Vivo Evaluation of [123I]Melanin-Targeted Agents” (J Med Chem, 2015)

Tests used:
Mus musculus [1] = test: Biodistribution in tumor of C57BL/6J mouse bearing mouse B16F0 cells at 0.37 to 1.85 MBq, iv after 1 hr by gamma counting method; format: ADME, organism-based; details: in vivo
Summary of the method: (§1)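 Female C57BL/6J mice (5−6 weeks), s.c. inoculated on left flank with 3 × 10^5 B16F0 cells in Ca2+/Mg2+-free PBS, used 11 days later (tumors 2−12 mm). Radiotracer given via tail vein in 100 μL (~0.37 MBq for 1−24 h, 1.85 MBq for 48 h). Organs dissected, weighed, γ-counted, decay corrected. Expressed as % ID/g against injected-dose dilutions. Mean ± SEM, n = 5.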

Mus musculus [2] = test: Biodistribution in tumor of C57BL/6J mouse bearing mouse B16F0 cells at 0.37 to 1.85 MBq, iv after 3 hrs by gamma counting method; format: ADME, organism-based; details: in vivo; summary of the method: as §1
Mus musculus [3] = test: Biodistribution in tumor of C57BL/6J mouse bearing mouse B16F0 cells at 0.37 to 1.85 MBq, iv after 6 hrs by gamma counting method; format: ADME, organism-based; details: in vivo; summary of the method: as §1
Mus musculus [4] = test: Biodistribution in tumor of C57BL/6J mouse bearing mouse B16F0 cells at 0.37 to 1.85 MBq, iv after 16 hrs by gamma counting method; format: ADME, organism-based; details: in vivo; summary of the method: as §1
Mus musculus [5] = test: Biodistribution in tumor of C57BL/6J mouse bearing mouse B16F0 cells at 0.37 to 1.85 MBq, iv after 24 hrs by gamma counting method; format: ADME, organism-based; details: in vivo; summary of the method: as §1
Mus musculus [6] = test: Biodistribution in eyes of C57BL/6J mouse bearing mouse B16F0 cells at 0.37 to 1.85 MBq, iv after 6 hrs by gamma counting method; format: ADME, organism-based, Eye; details: in vivo; summary of the method: as §1
Mus musculus [7] = test: Biodistribution in eyes of C57BL/6J mouse bearing mouse B16F0 cells at 0.37 to 1.85 MBq, iv after 16 hrs by gamma counting method; format: ADME, organism-based, Eye; details: in vivo; summary of the method: as §1
Mus musculus [8] = test: Biodistribution in eyes of C57BL/6J mouse bearing mouse B16F0 cells at 0.37 to 1.85 MBq, iv after 24 hrs by gamma counting method; format: ADME, organism-based, Eye; details: in vivo; summary of the method: as §1
Mus musculus [9] = test: Biodistribution in large gastrointestinal tract of C57BL/6J mouse bearing mouse B16F0 cells at 0.37 to 1.85 MBq, iv after 1 hr by gamma counting method; format: ADME, organism-based, Large intestine; details: in vivo; summary of the method: as §1
Mus musculus [10] = test: Biodistribution in large gastrointestinal tract of C57BL/6J mouse bearing mouse B16F0 cells at 0.37 to 1.85 MBq, iv after 16 hrs by gamma counting method; format: ADME, organism-based, Large intestine; details: in vivo; summary of the method: as §1
Mus musculus [11] = test: Biodistribution in small gastrointestinal tract of C57BL/6J mouse bearing mouse B16F0 cells at 0.37 to 1.85 MBq, iv after 3 hrs by gamma counting method; format: ADME, organism-based, Small intestine; details: in vivo; summary of the method: as §1
Mus musculus [12] = test: Biodistribution in small gastrointestinal tract of C57BL/6J mouse bearing mouse B16F0 cells at 0.37 to 1.85 MBq, iv after 16 hrs by gamma counting method; format: ADME, organism-based, Small intestine; details: in vivo; summary of the method: as §1
Mus musculus [13] = test: Biodistribution in small gastrointestinal tract of C57BL/6J mouse bearing mouse B16F0 cells at 0.37 to 1.85 MBq, iv after 24 hrs by gamma counting method; format: ADME, organism-based, Small intestine; details: in vivo; summary of the method: as §1
Mus musculus [14] = test: Biodistribution in thyroid gland of C57BL/6J mouse bearing mouse B16F0 cells at 0.37 to 1.85 MBq, iv after 6 hrs by gamma counting method; format: ADME, organism-based; details: in vivo; summary of the method: as §1
Mus musculus [15] = test: Biodistribution in thyroid gland of C57BL/6J mouse bearing mouse B16F0 cells at 0.37 to 1.85 MBq, iv after 16 hrs by gamma counting method; format: ADME, organism-based; details: in vivo; summary of the method: as §1
Mus musculus [16] = test: Biodistribution in thyroid gland of C57BL/6J mouse bearing mouse B16F0 cells at 0.37 to 1.85 MBq, iv after 24 hrs by gamma counting method; format: ADME, organism-based; details: in vivo; summary of the method: as §1
Mus musculus [17] = test: Biodistribution in thyroid gland of C57BL/6J mouse bearing mouse B16F0 cells at 0.37 to 1.85 MBq, iv after 48 hrs by gamma counting method; format: ADME, organism-based; details: in vivo; summary of the method: as §1
Spleen [18] = test: Biodistribution in spleen of C57BL/6J mouse bearing mouse B16F0 cells at 0.37 to 1.85 MBq, iv after 1 hr by gamma counting method; format: ADME, organism-based; details: in vivo; summary of the method: as §1
Spleen [19] = test: Biodistribution in spleen of C57BL/6J mouse bearing mouse B16F0 cells at 0.37 to 1.85 MBq, iv after 16 hrs by gamma counting method; format: ADME, organism-based; details: in vivo; summary of the method: as §1
Spleen [20] = test: Biodistribution in spleen of C57BL/6J mouse bearing mouse B16F0 cells at 0.37 to 1.85 MBq, iv after 24 hrs by gamma counting method; format: ADME, organism-based; details: in vivo; summary of the method: as §1
Liver = test: Biodistribution in liver of C57BL/6J mouse bearing mouse B16F0 cells at 0.37 to 1.85 MBq, iv after 16 hrs by gamma counting method; format: ADME, organism-based; details: in vivo; summary of the method: as §1
Kidney [21] = test: Biodistribution in kidney of C57BL/6J mouse bearing mouse B16F0 cells at 0.37 to 1.85 MBq, iv after 3 hrs by gamma counting method; format: ADME, organism-based; details: in vivo; summary of the method: as §1
Kidney [22] = test: Biodistribution in kidney of C57BL/6J mouse bearing mouse B16F0 cells at 0.37 to 1.85 MBq, iv after 6 hrs by gamma counting method; format: ADME, organism-based; details: in vivo; summary of the method: as §1
Kidney [23] = test: Biodistribution in kidney of C57BL/6J mouse bearing mouse B16F0 cells at 0.37 to 1.85 MBq, iv after 16 hrs by gamma counting method; format: ADME, organism-based; details: in vivo; summary of the method: as §1
Kidney [24] = test: Biodistribution in kidney of C57BL/6J mouse bearing mouse B16F0 cells at 0.37 to 1.85 MBq, iv after 24 hrs by gamma counting method; format: ADME, organism-based; details: in vivo; summary of the method: as §1
[25] = Ratio of AUC in tumor to bone of C57BL/6J mouse bearing mouse B16F0 cells at 0.37 to 1.85 MBq, iv by gamma counting method; format: ADME, organism-based; details: in vivo
Summary of the method: (§2)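 Biodistribution in B16F0-bearing C57BL/6J mice given i.v. tail-vein tracer (~0.37 MBq for 1–24 h, 1.85 MBq for 48 h). Sacrifice at 1, 3, 6, 16, 24 and 48 h, then organs dissected, weighed and γ-counted as decay-corrected % ID/g. Tumor AUC divided by each organ AUC; mean of ratios ± SEM, n = 5.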

[26] = Ratio of AUC in tumor to thyroid gland of C57BL/6J mouse bearing mouse B16F0 cells at 0.37 to 1.85 MBq, iv by gamma counting method; format: ADME, organism-based; details: in vivo; summary of the method: as §2
[27] = Stability in eyes of C57BL/6J mouse bearing mouse B16F0 cells assessed as intact parent compound level at 0.37 to 1.85 MBq, iv after 3 hrs by radio-HPLC and radio-TLC method; format: ADME, organism-based, Eye; details: in the assay text read “20 MBq” for “0.37 to 1.85 MBq”, read-out: Stability
Summary of the method: (§3)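 Tumor-bearing C57BL/6J mice were sampled 3 and 24 h after i.v. tracer. Tissue was sonicated in CH3CN/water (3:2) with cold iodo standard and KI, then centrifuged. Urine was diluted and spiked; plasma was spiked, with CH3CN precipitation for TLC. Intact fraction came from silica radio-TLC (spot matching standard Rf) and radio-HPLC with precolumn/C18 column switching.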

Plasma = test: Stability in plasma of C57BL/6J mouse bearing mouse B16F0 cells assessed as drug degradation at 0.37 to 1.85 MBq, iv after 24 hrs by radio-HPLC and radio-TLC method; format: ADME, organism-based; details: in vivo, in the assay text read “20 MBq” for “0.37 to 1.85 MBq”; summary of the method: as §3
[28] = Stability in urine of C57BL/6J mouse bearing mouse B16F0 cells assessed as drug degradation at 0.37 to 1.85 MBq, iv after 24 hrs by radio-HPLC and radio-TLC method; format: ADME, organism-based; details: in vivo, in the assay text read “20 MBq” for “0.37 to 1.85 MBq”; summary of the method: as §3

Structure (SMILES)	Drug uptake (Mus musculus [1])	Drug uptake (Mus musculus [2])	Drug uptake (Mus musculus [3])	Drug uptake (Mus musculus [4])	Drug uptake (Mus musculus [5])	Drug uptake (Mus musculus [6])	Drug uptake (Mus musculus [7])	Drug uptake (Mus musculus [8])	Drug uptake (Mus musculus [9])	Drug uptake (Mus musculus [10])	Drug uptake (Mus musculus [11])	Drug uptake (Mus musculus [12])	Drug uptake (Mus musculus [13])	Drug uptake (Mus musculus [14])	Drug uptake (Mus musculus [15])	Drug uptake (Mus musculus [16])	Drug uptake (Mus musculus [17])	Drug uptake (Spleen [18])	Drug uptake (Spleen [19])	Drug uptake (Spleen [20])	further results
O=C(CN1Cc2ccccc2C1=O)N1C[C@H]2CN(Cc3ccc([123I])cc3)C[C@H]2C1	10.3 % ID/g	10.8 % ID/g	10.4 % ID/g	11.6 % ID/g	7.8 % ID/g	21.8 % ID/g	22.1 % ID/g	18.4 % ID/g	3.5 % ID/g	1.4 % ID/g	15.2 % ID/g	0.5 % ID/g	0.3 % ID/g	2.8 % ID/g	1 % ID/g	1 % ID/g	3.4 % ID/g	0.2 % ID/g	0.2 % ID/g	0.05 % ID/g	Drug uptake (Liver): 0.7 % ID/g; Drug uptake (Kidney [21]): 8.4 % ID/g; Drug uptake (Kidney [22]): 4.1 % ID/g; Drug uptake (Kidney [23]): 1 % ID/g; Drug uptake (Kidney [24]): 0.5 % ID/g; Ratio [25]: 25; Ratio [26]: 6; remaining at 3 h [27]: 90%; Stability (Plasma): Unstable; Stability [28]: Unstable
O=C(c1ccc2c(n1)NCCC2)N1CCN(Cc2ccc([123I])cc2)CC1	19.2 % ID/g	32.1 % ID/g	32.5 % ID/g	20.4 % ID/g	12.9 % ID/g	52.8 % ID/g	28.6 % ID/g	30.8 % ID/g	7.9 % ID/g	2.3 % ID/g	63.8 % ID/g	1.4 % ID/g	0.8 % ID/g	2.7 % ID/g	2.5 % ID/g	2 % ID/g	2.1 % ID/g	3.5 % ID/g	0.3 % ID/g	0.2 % ID/g	Drug uptake (Liver): 0.9 % ID/g; Drug uptake (Kidney [21]): 9 % ID/g; Drug uptake (Kidney [22]): 10 % ID/g; Drug uptake (Kidney [23]): 1.2 % ID/g; Drug uptake (Kidney [24]): 1 % ID/g; Ratio [25]: 65.5; Ratio [26]: 7.2; remaining at 3 h [27]: 60%; Stability (Plasma): Unstable; Stability [28]: Unstable
O=C(c1ccc2cccnc2n1)N1CCN(Cc2ccc([123I])cc2)CC1	17.1 % ID/g	20 % ID/g	19.4 % ID/g	18.4 % ID/g	14.4 % ID/g	37.2 % ID/g	32.9 % ID/g	35.1 % ID/g	3.2 % ID/g	1.8 % ID/g	14.1 % ID/g	1.3 % ID/g	0.9 % ID/g	3.5 % ID/g	1.6 % ID/g	2.9 % ID/g	5.3 % ID/g	2.6 % ID/g	0.8 % ID/g	0.5 % ID/g	Drug uptake (Liver): 2.4 % ID/g; Drug uptake (Kidney [21]): 6.2 % ID/g; Drug uptake (Kidney [22]): 5.2 % ID/g; Drug uptake (Kidney [23]): 1.6 % ID/g; Drug uptake (Kidney [24]): 1.4 % ID/g; Ratio [25]: 44; Ratio [26]: 5; remaining at 3 h [27]: 60%; Stability (Plasma): Unstable; Stability [28]: Unstable
O=C(CN1Cc2ccccc2C1=O)NC1CCN(Cc2ccc([123I])cc2)CC1	6.2 % ID/g	11.6 % ID/g	18.1 % ID/g	18.1 % ID/g	15.2 % ID/g	28.1 % ID/g	40.4 % ID/g	41.4 % ID/g	6.6 % ID/g	8.1 % ID/g	12 % ID/g	3.7 % ID/g	3.8 % ID/g	3.1 % ID/g	2.3 % ID/g	2.6 % ID/g	2.4 % ID/g	9.6 % ID/g	1.3 % ID/g	1.2 % ID/g	Drug uptake (Liver): 7.1 % ID/g; Drug uptake (Kidney [21]): 7.4 % ID/g; Drug uptake (Kidney [22]): 5 % ID/g; Drug uptake (Kidney [23]): 1.8 % ID/g; Drug uptake (Kidney [24]): 1.9 % ID/g; Ratio [25]: 65.8; Ratio [26]: 5.8; remaining at 3 h [27]: 90%; Stability (Plasma): Unstable; Stability [28]: Unstable
